Results as given in ChEMBL document CHEMBL4316617, “Inhibition of the FAD containing ER oxidoreductin 1 (Ero1) protein by EN-460 as a strategy for treatment of multiple myeloma” (Bioorg Med Chem, 2019).
The source made the active and inactive calls. The calls are words filed in the database; no cut-off is given here.

Legend:
[1] = Solubility of the compound in pH 7.4 phosphate buffered saline; assay type: physicochemical; settings: buffer
MM1.S = assay: Cytotoxicity against human MM1S cells assessed as reduction in cell viability measured after 72 hrs by MTT assay; assay type: functional, cell-based
Procedure, shortened: (§1)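 MM cell lines exposed to compound for 72 h. MTT (50 μl of 2 mg/ml) added for 4 h, formazan dissolved in DMSO, absorbance read at 570 nm. IC50 calculated; mean ± SD of 3 independent experiments.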

U-266 [2] = assay: Cytotoxicity against human U266 cells assessed as reduction in cell viability measured after 72 hrs by MTT assay; assay type: functional, cell-based; settings: U-266, 72 h; procedure, shortened: as §1
U-266 [3] = assay: Induction of endoplasmic reticulum stress in human U266 cells assessed as increase in ATF4 level measured after 2 to 8 hrs by Western blot analysis; assay type: functional, cell-based
Procedure, shortened: (§2)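 U266 cells treated with compound or DMSO for 2, 4 and 8 h. Lysates resolved on 8–10% SDS-PAGE and transferred to PVDF. Blocked in 5% milk/TBST, probed overnight at 4 °C for p-eIF2α, ATF4 and ATF6 (this antibody detects full-length ATF6 only), with β-actin as loading control. Chemiluminescent detection; n = 3.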

[4] = biological target: Lysine-specific histone demethylase 1A (Homo sapiens, UniProt O60341); assay: Inhibition of recombinant human LSD1 using ARTK(diMethyl)QTARKSTGGKAPRKQLAPRKQLA as substrate measured after 30 mins by ADHP/horseradish peroxidase coupled fluorescence assay
Procedure, shortened: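 LSD-1 activity measured with a commercial kit following the manufacturer's instructions. IC50 fitted, N = 2.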

PBMC = assay: Cytotoxicity against PBMC (unknown origin) assessed as cell death; assay type: cell-based
U-266 [5] = assay: Induction of endoplasmic reticulum stress in human U266 cells assessed as increase in eIF2alpha phosphorylation measured after 2 to 8 hrs by Western blot analysis; assay type: functional, cell-based; procedure, shortened: as §2
[6] = test system: T1, ERO1-like protein alpha (Homo sapiens), Q96HE7 [C104A,C131A,C166A]; assay: Competitive inhibition of recombinant human Ero1Lalpha C104A/C131A/C166A triple mutant (22 to 468 residues) expressed in Escherichia coli BL21(DE3)-RIL using varying levels of human PDI as substrate by Lineweaver-burk plot analysis
T1 sequence (whole entry): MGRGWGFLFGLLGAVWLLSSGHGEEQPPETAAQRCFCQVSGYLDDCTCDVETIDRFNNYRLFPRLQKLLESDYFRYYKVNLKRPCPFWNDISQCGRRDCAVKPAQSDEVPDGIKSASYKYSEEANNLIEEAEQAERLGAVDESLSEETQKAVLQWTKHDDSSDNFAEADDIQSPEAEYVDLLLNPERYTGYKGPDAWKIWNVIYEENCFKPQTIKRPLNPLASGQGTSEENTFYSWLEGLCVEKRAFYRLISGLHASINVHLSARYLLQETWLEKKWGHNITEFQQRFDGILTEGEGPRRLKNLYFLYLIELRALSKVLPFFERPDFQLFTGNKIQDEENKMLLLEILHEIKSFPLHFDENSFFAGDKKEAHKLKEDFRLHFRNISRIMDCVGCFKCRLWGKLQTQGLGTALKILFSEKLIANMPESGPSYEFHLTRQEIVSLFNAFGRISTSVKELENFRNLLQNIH

[7] = biological target: Protein disulfide-isomerase (Homo sapiens) (UniProt P07237); assay: (§3) Binding affinity to recombinant human His-tagged PDI (18 to 479 residues) expressed in Escherichia coli assessed as melting temperature at 20 uM by SYPRO orange protein gel staining based differential scanning fluorimetry (reference value: 58.86 +/- 0.12 degreeC)
Chain of Protein disulfide-isomerase (Homo sapiens) (P07237 18-508 limits assumed): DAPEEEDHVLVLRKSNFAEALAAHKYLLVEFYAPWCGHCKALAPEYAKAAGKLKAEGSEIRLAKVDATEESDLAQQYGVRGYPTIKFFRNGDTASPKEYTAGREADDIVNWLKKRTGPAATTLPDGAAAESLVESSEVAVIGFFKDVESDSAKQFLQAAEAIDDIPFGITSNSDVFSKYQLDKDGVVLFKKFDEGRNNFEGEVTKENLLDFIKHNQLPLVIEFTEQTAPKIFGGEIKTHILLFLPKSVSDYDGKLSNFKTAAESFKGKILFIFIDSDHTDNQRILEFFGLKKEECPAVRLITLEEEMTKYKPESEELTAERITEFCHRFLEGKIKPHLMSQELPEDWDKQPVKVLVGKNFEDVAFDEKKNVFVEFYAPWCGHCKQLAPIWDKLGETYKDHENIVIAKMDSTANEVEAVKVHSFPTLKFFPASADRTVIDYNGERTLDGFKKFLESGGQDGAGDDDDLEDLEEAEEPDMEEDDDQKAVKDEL

ERO1-like protein alpha [8] = biological target: T2, ERO1-like protein alpha (Homo sapiens, UniProt Q96HE7, C104A/C131A/C166A); assay: Inhibition of recombinant human Ero1Lalpha C104A/C131A/C166A triple mutant (22 to 468 residues) expressed in Escherichia coli BL21(DE3)-RIL using human PDI as substrate measured after 30 mins by Amplex red dye based fluorescence assay
ERO1-like protein alpha [9] = biological target: T2, ERO1-like protein alpha; assay: (§4) Inhibition of recombinant human Ero1Lalpha C104A/C131A/C166A triple mutant (22 to 468 residues) expressed in Escherichia coli BL21(DE3)-RIL measured after 30 mins by Amplex red dye based fluorescence assay
[10] = test system: T1, ERO1-like protein alpha (Homo sapiens), Q96HE7 [C104A,C131A,C166A]; assay: as §4
[11] = test system: T1, ERO1-like protein alpha (Homo sapiens), Q96HE7 [C104A,C131A,C166A]; assay: as §3, with “Ero1Lalpha C104A/C131A/C166A triple mutant (22” for “His-tagged PDI (18”, “468” for “479”, “coli BL21(DE3)-RIL” for “coli”, “53.15” for “58.86”, “0.15” for “0.12”
U-266 [12] = assay: Induction of apoptosis in human U266 cells at 12.5 to 50 uM measured after 18 hrs by Annexin V-FITC/propidium iodide staining based flow cytometry; assay type: functional, cell-based
Procedure, shortened: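 U266 cells treated with compound or DMSO vehicle for 18 h, washed in ice-cold PBS, then stained with Annexin V-FITC/PI in binding buffer for 15 min at 37 °C in the dark. At least 10,000 cells analysed by flow cytometry. Mean ± SD, n = 3 independent experiments.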

U-266 [13] = assay: Induction of endoplasmic reticulum stress in human U266 cells assessed as reduction in full length ATF6 measured after 2 to 8 hrs by Western blot analysis; assay type: functional, cell-based; procedure, shortened: as §2
[14] = biological target: T3, Amine oxidase [flavin-containing] B (Homo sapiens, UniProt P27338); assay: Inhibition of MAOB (unknown origin) using kynuramine as substrate
T3 sequence (P27338 whole entry): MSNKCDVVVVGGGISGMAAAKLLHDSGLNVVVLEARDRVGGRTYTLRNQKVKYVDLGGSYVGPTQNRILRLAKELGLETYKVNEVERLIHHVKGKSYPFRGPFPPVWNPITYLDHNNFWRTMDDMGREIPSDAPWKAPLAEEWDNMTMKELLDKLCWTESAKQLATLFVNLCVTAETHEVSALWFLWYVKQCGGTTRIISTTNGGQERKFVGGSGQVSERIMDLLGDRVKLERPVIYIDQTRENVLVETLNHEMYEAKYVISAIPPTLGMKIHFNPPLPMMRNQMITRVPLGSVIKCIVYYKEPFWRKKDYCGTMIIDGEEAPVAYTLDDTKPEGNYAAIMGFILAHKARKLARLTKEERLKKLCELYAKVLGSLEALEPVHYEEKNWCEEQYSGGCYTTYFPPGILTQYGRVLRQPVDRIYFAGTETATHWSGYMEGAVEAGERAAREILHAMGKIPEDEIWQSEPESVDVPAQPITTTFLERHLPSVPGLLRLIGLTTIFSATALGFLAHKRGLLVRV
Procedure, shortened: (§5)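 Purchased MAO-A or MAO-B activity measured as kynuramine metabolism, with fluorescence read at Ex 310/Em 380 nm. IC50 fitted, N = 2.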

[15] = Solubility of the compound at >200 uM; assay type: physicochemical
[16] = biological target: T4, Amine oxidase [flavin-containing] A (Homo sapiens, UniProt P21397); assay: Inhibition of MAOA (unknown origin) using kynuramine as substrate; procedure, shortened: as §5
T4 sequence (P21397 whole entry): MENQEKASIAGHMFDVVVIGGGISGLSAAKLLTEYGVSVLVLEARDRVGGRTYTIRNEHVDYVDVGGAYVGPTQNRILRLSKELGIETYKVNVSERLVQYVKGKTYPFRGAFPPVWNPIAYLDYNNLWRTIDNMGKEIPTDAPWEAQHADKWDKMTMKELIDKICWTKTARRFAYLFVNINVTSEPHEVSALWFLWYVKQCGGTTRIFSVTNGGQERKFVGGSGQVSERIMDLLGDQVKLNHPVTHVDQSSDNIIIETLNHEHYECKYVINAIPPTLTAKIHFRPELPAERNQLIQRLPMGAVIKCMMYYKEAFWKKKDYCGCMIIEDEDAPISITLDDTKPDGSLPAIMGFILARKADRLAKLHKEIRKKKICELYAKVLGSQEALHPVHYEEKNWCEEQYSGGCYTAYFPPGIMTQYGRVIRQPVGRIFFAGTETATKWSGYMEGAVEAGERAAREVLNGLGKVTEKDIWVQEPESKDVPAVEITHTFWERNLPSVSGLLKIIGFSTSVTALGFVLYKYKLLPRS

solubility [1] | inhibition [6] | Tm [7] | IC50 (ERO1-like protein alpha [8]) | IC50 (ERO1-like protein alpha [9]) | inhibition [10] | Tm [11] | IC50 [14] | solubility [15] | IC50 [16] | Structure (SMILES) | IC50 (MM1.S) | IC50 (U-266 [2]) | Activity (U-266 [3]) | IC50 [4] | Activity (PBMC) | Activity (U-266 [5]) | Activity (U-266 [12]) | Activity (U-266 [13])
Insoluble | – | – | – | – | – | – | – | – | – | [N-]=[N+]=Nc1ccc(-c2ccc(/C=C3/C(=O)N(c4ccc(Cl)c(C(=O)O)c4)N=C3C(F)(F)F)o2)cc1 | 17.3 µM | 7.03 µM | – | – | – | – | – | –
– | Active | 59.2 °C | 22.1 µM | 12.7 µM | Dose-dependent effect | 55.9 °C | 30.6 µM | Insoluble | 7.91 µM | O=C(O)c1cc(N2N=C(C(F)(F)F)/C(=C/c3ccc(-c4ccccc4)o3)C2=O)ccc1Cl | 14.7 µM | 10.1 µM | Active | 4.16 µM | Toxic | Active | Active | Active
– | – | 57.7 °C | – | 12.2 µM | Dose-dependent effect | 59.8 °C | – | Insoluble | – | [N-]=[N+]=Nc1cccc(-c2ccc(/C=C3/C(=O)N(c4ccc(Cl)c(C(=O)O)c4)N=C3C(F)(F)F)o2)c1 | 18.8 µM | 14.7 µM | – | – | – | – | – | –
